Assay results published in ChEMBL document CHEMBL1137992, “Long hydrocarbon chain keto diols and diacids that favorably alter lipid disorders in vivo” (J Med Chem, 2004).

Test system: not listed separately
Assay: Concentration required for inhibition of lipid synthesis in primary cultures of rat hepatocytes
Type: functional, cell-based
Conditions: Hepatocyte
In short: (§1)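 Primary hepatocytes from male Sprague-Dawley rats (Seglen isolation), plated at 1.5×10^5 cells/cm² on collagen in serum-containing DMEM, switched to serum-free medium after 4 h, grown overnight to monolayers. Cells incubated 4 h with 0.25 μCi [1-14C]acetate/well (1 Ci/mol final) plus 0, 1, 3, 10, 30, 100 or 300 μM compound. Lipids extracted into scintillant and counted; IC50 taken from lipid synthesis rates.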

Compound `CC(C)(CO)CCCCCC(=O)CCCCC(C)(C)CO` has an IC50 of 2 µM.

Test system: not listed separately
Assay: Concentration required for inhibition of lipid synthesis in primary cultures of rat hepatocytes; value ranges from 3-10 uM
Type: functional, cell-based
Conditions: Hepatocyte
In short: as §1

With `CC(C)(CO)CCCCC(=O)CCCC(C)(C)CO` the IC50 was under 10 µM.

Test system: not listed separately
Assay: Concentration required for inhibition of lipid synthesis in primary cultures of rat hepatocytes; value ranges from 100-300 uM
Type: functional, cell-based
Conditions: Hepatocyte
In short: as §1

`Cc1ccc(C(C)(CO)CCCCC(=O)CCCCC(C)(CO)c2ccc(C)cc2)cc1` (configuration not stated) and `Cc1ccc(C(C)(CCCCC(=O)CCCCC(C)(C(=O)O)c2ccc(C)cc2)C(=O)O)cc1` (configuration not stated) cannot be ordered by IC50: under 300 µM for the first, under 300 µM for the second.

`CC(CO)(CCCC(=O)CCCC(C)(CO)c1ccccc1)c1ccccc1` (configuration not stated) and `CC(C)Cc1ccc(C(C)(CCCCC(=O)CCCCC(C)(C(=O)O)c2ccc(CC(C)C)cc2)C(=O)O)cc1` (configuration not stated) cannot be ordered by IC50: under 300 µM for the first, under 300 µM for the second.

Test system: Rattus norvegicus
Assay: Percentage change of triglycerides in obese female Zucker rats after 1 week of pre-treatment at a dose of 30 mg/kg/day
Type: functional
Conditions: not given
In short: (§2)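 Female Zucker fatty rats [Crl:(Zuc)-faBR], 10–12 weeks old (400–500 g), acclimated 7 days and fed rodent chow. Dosed once daily by oral gavage in 20% EtOH/80% PEG-200 (v/v), at 0.25% of body weight, for 2 weeks. Blood taken after a 6-h fast: orbital plexus before dosing and at day 7, cardiac puncture at day 14. Serum lipoprotein cholesterol measured by Superose 6 gel filtration with on-line cholesterol detection. Values are % change from pretreatment, mean ± SEM.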

In order of falling Change:
1. Cc1ccc(C(C)(CO)CCCCC(=O)CCCCC(C)(CO)c2ccc(C)cc2)cc1 (configuration not stated)  15%
2. Cc1ccc(C(C)(CCCCC(=O)CCCCC(C)(C(=O)O)c2ccc(C)cc2)C(=O)O)cc1 (configuration not stated)  -11%

Test system: Rattus norvegicus
Assay: Percentage change of triglycerides in obese female Zucker rats after 1 week of pre-treatment at a dose of 100 mg/kg/day
Type: functional
Conditions: not given
In short: as §2

In order of rising Change:
1. CC(C)(CO)CCCCCC(=O)CCCCC(C)(C)CO  -85%
2. CC(C)Cc1ccc(C(C)(CCCCC(=O)CCCCC(C)(C(=O)O)c2ccc(CC(C)C)cc2)C(=O)O)cc1 (configuration not stated)  -63%
3. CC(C)(CO)CCCCC(=O)CCCC(C)(C)CO  -40%
4. CC(CO)(CCCC(=O)CCCC(C)(CO)c1ccccc1)c1ccccc1 (configuration not stated)  -20%

Test system: Rattus norvegicus
Assay: Percentage change of triglycerides in obese female Zucker rats after 2 weeks of pre-treatment at a dose of 30 mg/kg/day
Type: functional
Conditions: not given
In short: as §2

In order of falling Change:
1. Cc1ccc(C(C)(CCCCC(=O)CCCCC(C)(C(=O)O)c2ccc(C)cc2)C(=O)O)cc1 (configuration not stated)  12%
2. Cc1ccc(C(C)(CO)CCCCC(=O)CCCCC(C)(CO)c2ccc(C)cc2)cc1 (configuration not stated)  0%

Test system: Rattus norvegicus
Assay: Percentage change of triglycerides in obese female Zucker rats after 2 weeks of pre-treatment at a dose of 100 mg/kg/day
Type: functional
Conditions: not given
In short: as §2

In order of rising Change:
1. CC(C)(CO)CCCCCC(=O)CCCCC(C)(C)CO  -87%
2. CC(C)Cc1ccc(C(C)(CCCCC(=O)CCCCC(C)(C(=O)O)c2ccc(CC(C)C)cc2)C(=O)O)cc1 (configuration not stated)  -66%
3. CC(CO)(CCCC(=O)CCCC(C)(CO)c1ccccc1)c1ccccc1 (configuration not stated)  -17%
4. CC(C)(CO)CCCCC(=O)CCCC(C)(C)CO  -12%

Test system: Rattus norvegicus
Assay: Percentage change of HDL cholesterol levels in obese female Zucker rats after 1 week of pre-treatment at a dose of 30 mg/kg/day
Type: functional
Conditions: not given
In short: (§3)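 Obese female Zucker fatty rats were gavaged once daily with 30 or 100 mg/kg/day in 20% EtOH/80% PEG-200 for 2 weeks. Sera were collected after a 6 h fast, before dosing, at 1 week (orbital plexus) and at 2 weeks (cardiac puncture). HDL-C was total cholesterol multiplied by HDL area fraction from gel-filtration lipoprotein profiles. Reported as % change from pretreatment ± SEM.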

In order of rising Change:
1. Cc1ccc(C(C)(CO)CCCCC(=O)CCCCC(C)(CO)c2ccc(C)cc2)cc1 (configuration not stated)  -3%
2. Cc1ccc(C(C)(CCCCC(=O)CCCCC(C)(C(=O)O)c2ccc(C)cc2)C(=O)O)cc1 (configuration not stated)  0%

Test system: Rattus norvegicus
Assay: Percentage change of HDL cholesterol levels in obese female Zucker rats after 1 week of pre-treatment at a dose of 100 mg/kg/day
Type: functional
Conditions: not given
In short: as §3

In order of rising Change:
1. CC(CO)(CCCC(=O)CCCC(C)(CO)c1ccccc1)c1ccccc1 (configuration not stated)  -14%
2. CC(C)Cc1ccc(C(C)(CCCCC(=O)CCCCC(C)(C(=O)O)c2ccc(CC(C)C)cc2)C(=O)O)cc1 (configuration not stated)  11%
3. CC(C)(CO)CCCCC(=O)CCCC(C)(C)CO  47%
4. CC(C)(CO)CCCCCC(=O)CCCCC(C)(C)CO  78%

Test system: Rattus norvegicus
Assay: Percentage change of HDL cholesterol levels in obese female Zucker rats after 2 weeks of pre-treatment at a dose of 30 mg/kg/day
Type: functional
Conditions: not given
In short: as §3

In order of rising Change:
1. Cc1ccc(C(C)(CO)CCCCC(=O)CCCCC(C)(CO)c2ccc(C)cc2)cc1 (configuration not stated)  -2%
2. Cc1ccc(C(C)(CCCCC(=O)CCCCC(C)(C(=O)O)c2ccc(C)cc2)C(=O)O)cc1 (configuration not stated)  10%

Test system: Rattus norvegicus
Assay: Percentage change of HDL cholesterol levels in obese female Zucker rats after 2 weeks of pre-treatment at a dose of 100 mg/kg/day
Type: functional
Conditions: not given
In short: as §3

In order of falling Change:
1. CC(C)(CO)CCCCCC(=O)CCCCC(C)(C)CO  78%
2. CC(C)Cc1ccc(C(C)(CCCCC(=O)CCCCC(C)(C(=O)O)c2ccc(CC(C)C)cc2)C(=O)O)cc1 (configuration not stated)  62%
3. CC(C)(CO)CCCCC(=O)CCCC(C)(C)CO  48%
4. CC(CO)(CCCC(=O)CCCC(C)(CO)c1ccccc1)c1ccccc1 (configuration not stated)  -11%

Test system: Rattus norvegicus
Assay: Percentage change of non-HDL cholesterol levels in obese female Zucker rats after 1 week of pre-treatment at a dose of 30 mg/kg/day
Type: functional
Conditions: not given
In short: as §2

In order of falling Change:
1. Cc1ccc(C(C)(CO)CCCCC(=O)CCCCC(C)(CO)c2ccc(C)cc2)cc1 (configuration not stated)  61%
2. Cc1ccc(C(C)(CCCCC(=O)CCCCC(C)(C(=O)O)c2ccc(C)cc2)C(=O)O)cc1 (configuration not stated)  0%

Test system: Rattus norvegicus
Assay: Percentage change of non-HDL cholesterol levels in obese female Zucker rats after 1 week of pre-treatment at a dose of 100 mg/kg/day
Type: functional
Conditions: not given
In short: as §2

In order of rising Change:
1. CC(C)(CO)CCCCCC(=O)CCCCC(C)(C)CO  -70%
2. CC(C)Cc1ccc(C(C)(CCCCC(=O)CCCCC(C)(C(=O)O)c2ccc(CC(C)C)cc2)C(=O)O)cc1 (configuration not stated)  -40%
3. CC(C)(CO)CCCCC(=O)CCCC(C)(C)CO  -26%
4. CC(CO)(CCCC(=O)CCCC(C)(CO)c1ccccc1)c1ccccc1 (configuration not stated)  -18%

Test system: Rattus norvegicus
Assay: Percentage change of non-HDL cholesterol levels in obese female Zucker rats after 2 weeks of pre-treatment at a dose of 30 mg/kg/day
Type: functional
Conditions: not given
In short: as §2

In order of falling Change:
1. Cc1ccc(C(C)(CCCCC(=O)CCCCC(C)(C(=O)O)c2ccc(C)cc2)C(=O)O)cc1 (configuration not stated)  47%
2. Cc1ccc(C(C)(CO)CCCCC(=O)CCCCC(C)(CO)c2ccc(C)cc2)cc1 (configuration not stated)  46%

Test system: Rattus norvegicus
Assay: Percentage change of non-HDL cholesterol levels in obese female Zucker rats after 2 weeks of pre-treatment at a dose of 100 mg/kg/day
Type: functional
Conditions: not given
In short: as §2

In order of falling Change:
1. CC(C)(CO)CCCCC(=O)CCCC(C)(C)CO  4%
2. CC(CO)(CCCC(=O)CCCC(C)(CO)c1ccccc1)c1ccccc1 (configuration not stated)  -32%
3. CC(C)Cc1ccc(C(C)(CCCCC(=O)CCCCC(C)(C(=O)O)c2ccc(CC(C)C)cc2)C(=O)O)cc1 (configuration not stated)  -44%
4. CC(C)(CO)CCCCCC(=O)CCCCC(C)(C)CO  -78%
